Data taken from ChEMBL document CHEMBL1131099, “Biologically active oligodeoxyribonucleotides. 5. 5'-End-substituted d(TGGGAG) possesses anti-human immunodeficiency virus type 1 activity by forming a G-quadruplex structure” (J Med Chem, 1998).

Experiments:
MT4 [1] = assay: Cytotoxicity was measured against MT-4 cells using MTT assay.; assay type: functional; conditions: Homo sapiens
MT4 [2] = assay: In vitro inhibitory activity for cytopathicities induced by HIV-1III B against MT-4 cells.; assay type: functional, cell-based; conditions: Homo sapiens
Outline: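 Exponentially growing MT-4 cells were pelleted (140g, 5 min), infected in a small volume of RPMI-1640 with 100 TCID50 HIV-1 IIIB for 1 h, washed, and plated at 2.5 × 10⁴ cells/well with serial oligonucleotide dilutions. Viability was read by MTT at day 6. IC50 was taken from dose-response curves, as the mean of duplicate or quadruplicate ± SD.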

Compound | CC50 (MT4 [1]) | IC50 (MT4 [2])
Cc1cn([C@H]2C[C@H](OP(=O)(O)OC[C@H]3O[C@@H](n4cnc5c(O)nc(N)nc54)C[C@@H]3O)[C@@H](COCc3ccc(OCc4ccccc4)c(OCc4ccccc4)c3)O2)c(=O)[nH]c1=O | > 100 µM | > 100 µM
Cc1cn([C@H]2C[C@H](OP(=O)(O)OC[C@H]3O[C@@H](n4cnc5c(=O)[nH]c(N)nc54)C[C@@H]3OP(=O)(O)OC[C@H]3O[C@@H](n4cnc5c(=O)[nH]c(N)nc54)C[C@@H]3OP(=O)(O)OC[C@H]3O[C@@H](n4cnc5c(=O)[nH]c(N)nc54)C[C@@H]3OP(=O)(O)OC[C@H]3O[C@@H](n4cnc5c(N)ncnc54)C[C@@H]3OP(=O)(O)OC[C@H]3O[C@@H](n4cnc5c(=O)[nH]c(N)nc54)C[C@@H]3O)[C@@H](CO[Si](C)(C)C(C)(C)C)O2)c(=O)[nH]c1=O | 1.2 µM | > 40 µM
Cc1cn([C@H]2C[C@H](OP(=O)(O)OC[C@H]3O[C@@H](n4cnc5c(=O)[nH]c(N)nc54)C[C@@H]3OP(=O)(O)OC[C@H]3O[C@@H](n4cnc5c(=O)[nH]c(N)nc54)C[C@@H]3OP(=O)(O)OC[C@H]3O[C@@H](n4cnc5c(=O)[nH]c(N)nc54)C[C@@H]3OP(=O)(O)OC[C@H]3O[C@@H](n4cnc5c(N)ncnc54)C[C@@H]3OP(=O)(O)OC[C@H]3O[C@@H](n4cnc5c(=O)[nH]c(N)nc54)C[C@@H]3O)[C@@H](COCc3ccc(OCc4ccccc4)c(OCc4ccccc4)c3)O2)c(=O)[nH]c1=O | > 40 µM | 0.37 µM
Cc1cn([C@H]2C[C@H](OP(=O)(O)OC[C@H]3O[C@@H](n4cnc5c(=O)[nH]c(N)nc54)C[C@@H]3OP(=O)(O)OC[C@H]3O[C@@H](n4cnc5c(=O)[nH]c(N)nc54)C[C@@H]3OP(=O)(O)OC[C@H]3O[C@@H](n4cnc5c(=O)[nH]c(N)nc54)C[C@@H]3OP(=O)(O)OC[C@H]3O[C@@H](n4cnc5c(N)ncnc54)C[C@@H]3OP(=O)(O)OC[C@H]3O[C@@H](n4cnc5c(=O)[nH]c(N)nc54)C[C@@H]3O)[C@@H](COCc3ccccc3-c3ccccc3)O2)c(=O)[nH]c1=O | > 40 µM | 1.2 µM
Cc1cn([C@H]2C[C@H](OP(=O)(O)OC[C@H]3O[C@@H](n4cnc5c(=O)[nH]c(N)nc54)C[C@@H]3OP(=O)(O)OC[C@H]3O[C@@H](n4cnc5c(=O)[nH]c(N)nc54)C[C@@H]3OP(=O)(O)OC[C@H]3O[C@@H](n4cnc5c(=O)[nH]c(N)nc54)C[C@@H]3OP(=O)(O)OC[C@H]3O[C@@H](n4cnc5c(N)ncnc54)C[C@@H]3OP(=O)(O)OC[C@H]3O[C@@H](n4cnc5c(=O)[nH]c(N)nc54)C[C@@H]3O)[C@@H](CO[Si](c3ccccc3)(c3ccccc3)C(C)(C)C)O2)c(=O)[nH]c1=O | > 40 µM | 0.88 µM
Cc1cn([C@H]2C[C@H](OP(=O)(O)OC[C@H]3O[C@@H](n4cnc5c(=O)[nH]c(N)nc54)C[C@@H]3OP(=O)(O)OC[C@H]3O[C@@H](n4cnc5c(=O)[nH]c(N)nc54)C[C@@H]3OP(=O)(O)OC[C@H]3O[C@@H](n4cnc5c(=O)[nH]c(N)nc54)CC3OP(=O)(O)OC[C@H]3O[C@@H](n4cnc5c(N)ncnc54)C[C@@H]3OP(=O)(O)OC[C@H]3O[C@@H](n4cnc5c(=O)[nH]c(N)nc54)C[C@@H]3O[Si](c3ccccc3)(c3ccccc3)C(C)(C)C)[C@@H](CO[Si](c3ccccc3)(c3ccccc3)C(C)(C)C)O2)c(=O)[nH]c1=O (stereo partly specified) | > 40 µM | 6 µM
Cc1cn([C@H]2C[C@H](OP(=O)(O)OC[C@H]3O[C@@H](n4cnc5c(=O)[nH]c(N)nc54)C[C@@H]3OP(=O)(O)OC[C@H]3O[C@@H](n4cnc5c(=O)[nH]c(N)nc54)C[C@@H]3OP(=O)(O)OC[C@H]3O[C@@H](n4cnc5c(=O)[nH]c(N)nc54)C[C@@H]3OP(=O)(O)OC[C@H]3O[C@@H](n4cnc5c(N)ncnc54)C[C@@H]3OP(=O)(O)OC[C@H]3O[C@@H](n4cnc5c(=O)[nH]c(N)nc54)C[C@@H]3O)[C@@H](COCc3cc(OCc4ccccc4)cc(OCc4ccccc4)c3)O2)c(=O)[nH]c1=O | > 40 µM | 0.49 µM
Cc1cn([C@H]2C[C@H](OP(=O)(O)OC[C@H]3O[C@@H](n4cnc5c(O)nc(N)nc54)C[C@@H]3OP(=O)(O)OC[C@H]3O[C@@H](n4cnc5c(O)nc(N)nc54)C[C@@H]3O)[C@@H](COCc3ccc(OCc4ccccc4)c(OCc4ccccc4)c3)O2)c(=O)[nH]c1=O | > 70 µM | > 70 µM
